The text below walks through data of ChEMBL document CHEMBL1122111, “Allergenic alpha-methylene-gamma-butyrolactones. Stereospecific syntheses of (+)- and (-)-gamma-methyl-alpha-methylene-gamma-butyrolactones. A study of the specificity of (+) and (-) enantiomers in inducing allergic contact dermatitis” (1982).

What all share (assay type): functional
The species entered for assay [1] is Cavia porcellus. As to the kind of experiment: Tested for its effect on guinea pigs sensitized with (+/-)-5-Methyl-3-methylene-dihydro-furan-2-one,number of animals showing erythema covering the part of the test area. The essentials:
(§1)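 Female albino Hartley guinea pigs (250–300 g), sensitized by three intradermal nuchal injections of 0.1 mL on alternate days. The emulsion was 1:1 FCA/saline with 10% racemate (5% of each antipode). After 2 weeks rest, 0.25 mL of 1% or 2% methylene chloride solution was applied to a 2-cm2 area. Reactions were scored 0–3 every 24 h; av = summed scores/animals.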

Assay [2] is filed under the species Cavia porcellus. As to the kind of experiment: Tested for its effect on guinea pigs sensitized with (R)-5-Methyl-3-methylene -dihydro -furan-2-one,av is calculated by adding the test intensity and divided by the number of animals. The essentials:
(§2)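 Female albino Hartley guinea pigs (250–300 g) received three 0.1-mL intradermal nuchal injections on alternate days of a 1:1 FCA/saline emulsion with 5% (+)-enantiomer. After 2 weeks rest, 0.25 mL of 1% or 2% methylene chloride solution was deposited on a 2-cm2 circle and read every 24 h. Erythema/swelling was scored 0–3; av = summed intensities divided by animal number.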

The species entered for assay [3] is Cavia porcellus. As to the kind of experiment: Tested for its effect on guinea pigs sensitized with (S)5-Methyl-3-methylene-dihydro- furan-2-one; Number of sensitive animals out of 8 tested. The essentials: (§3)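 Albino female Hartley guinea pigs (250-300 g) got three 0.1 mL intradermal nuchal injections on alternate days of 1:1 FCA-saline emulsion with 5% enantiomer. After 2 weeks rest, 0.25 mL of 1% (enantiomers) or 1% or 2% (racemate) in methylene chloride was applied to a 2-cm2 area. Erythema/swelling scored 0-3 every 24 h; average = summed scores/animals.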

For assay [4], the species on record is Cavia porcellus. As to the kind of experiment: Tested for its effect on guinea pigs sensitized with (R)-5-Methyl-3-methylene -dihydro -furan-2-one,number of animals showing no reaction. The essentials: as §3
For assay [5], the species on record is Cavia porcellus. As to the kind of experiment: Tested for its effect on guinea pigs sensitized with (R)-5-Methyl-3-methylene -dihydro -furan-2-one, Number of sensitive animals out of 8 tested. Put shortly:
as §2

For assay [6], the species on record is Cavia porcellus. As to the kind of experiment: Tested for its effect on guinea pigs sensitized with (+/-)-5-Methyl-3-methylene-dihydro-furan-2-one,number of animals showing no reaction. The essentials:
as §1

The species entered for assay [7] is Cavia porcellus. As to the kind of experiment: Tested for its effect on guinea pigs sensitized with (S)5-Methyl-3-methylene-dihydro- furan-2-onenumber of animals showing erythema covering the whole test area. Put shortly:
as §3

For assay [8], the species on record is Cavia porcellus. As to the kind of experiment: Tested for its effect on guinea pigs sensitized with (R)-5-Methyl-3-methylene -dihydro -furan-2-one,number of animals showing erythema covering the whole test area. Put shortly:
as §3

Assay [9] is filed under the species Cavia porcellus. As to the kind of experiment: Tested for its effect on guinea pigs sensitized with (S)5-Methyl-3-methylene-dihydro- furan-2-one,av is calculated by adding the test intensity and divided by the number of animals. The essentials: as §3
The species named for assay [10] is Cavia porcellus. As to the kind of experiment: Tested for its effect on guinea pigs sensitized with (R)-5-Methyl-3-methylene -dihydro -furan-2-one,number of animals showing erythema covering the part of the test area. The essentials: as §3
Assay [11] is filed under the species Cavia porcellus. As to the kind of experiment: Tested for its effect on guinea pigs sensitized with (+/-)-5-Methyl-3-methylene-dihydro-furan-2-one, Number of sensitive animals out of 8 tested. Put shortly: as §1
The species entered for assay [12] is Cavia porcellus. As to the kind of experiment: Tested for its effect on guinea pigs sensitized with (S)5-Methyl-3-methylene-dihydro- furan-2-one number of animals showing no reaction. Put shortly:
as §3

Assay [13] is filed under the species Cavia porcellus. As to the kind of experiment: Tested for its effect on guinea pigs sensitized with (+/-)-5-Methyl-3-methylene-dihydro-furan-2-one,number of animals showing erythema covering the whole test area. Put shortly: as §1
The species named for assay [14] is Cavia porcellus. As to the kind of experiment: Tested for its effect on guinea pigs sensitized with (+/-)-5-Methyl-3-methylene-dihydro-furan-2-one, av is calculated by adding the test intensity and divided by the number of animals. The essentials: as §1
The species named for assay [15] is Cavia porcellus. As to the kind of experiment: Tested for its effect on guinea pigs sensitized with (S)5-Methyl-3-methylene-dihydro- furan-2-one number of animals showing erythema and swelling of the test area. Put shortly: as §3
For assay [16], the species on record is Cavia porcellus. As to the kind of experiment: Tested for its effect on guinea pigs sensitized with (+/-)-5-Methyl-3-methylene-dihydro-furan-2-one number of animals showing erythema and swelling of the test area. Put shortly: as §1
Assay [17] is filed under the species Cavia porcellus. As to the kind of experiment: Tested for its effect on guinea pigs sensitized with (R)-5-Methyl-3-methylene -dihydro -furan-2-one, number of animals showing erythema and swelling of the test area. The essentials:
as §2

Assay [18] is filed under the species Cavia porcellus. As to the kind of experiment: Tested for its effect on guinea pigs sensitized with (S)5-Methyl-3-methylene-dihydro- furan-2-one number of animals showing erythema covering the part of the test area. Put shortly: as §3
For assay [19], the species on record is Cavia porcellus. As to the kind of experiment: Tested for effect on guinea pigs sensitized with (+/-)-5-Methyl-3-methylene-dihydro-furan-2-one,number of animals showing no reaction. Put shortly:
as §1

The species named for assay [20] is Cavia porcellus. As to the kind of experiment: Tested for effect on guinea pigs sensitized with (+/-)-5-Methyl-3-methylene-dihydro-furan-2-one, Number of sensitive animals out of 8 tested. The essentials: as §1
The species named for assay [21] is Cavia porcellus. As to the kind of experiment: Tested for effect on guinea pigs sensitized with (S)5-Methyl-3-methylene-dihydro- furan-2-one,av is calculated by adding the test intensity and divided by the number of animals. Put shortly:
(§4)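 Sensitization: female albino Hartley guinea pigs (250–300 g) were given three alternate-day 0.1-mL intradermal nuchal injections of 1:1 FCA/saline emulsion containing 5% (−)-enantiomer. Challenge after 2 weeks rest used 0.25 mL of 1% or 2% methylene chloride solution on a 2-cm2 area, read every 24 h. The scale was 0 (none) to 3 (erythema/swelling beyond area); av = summed scores/animals.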

Assay [22] is filed under the species Cavia porcellus. As to the kind of experiment: Tested for effect on guinea pigs sensitized with (R)-5-Methyl-3-methylene -dihydro -furan-2-one,number of animals showing erythema covering the part of the test area. The essentials: as §2
The species entered for assay [23] is Cavia porcellus. As to the kind of experiment: Tested for effect on guinea pigs sensitized with (S)5-Methyl-3-methylene-dihydro- furan-2-one number of animals showing no reaction. Put shortly: as §4
Assay [24] is filed under the species Cavia porcellus. As to the kind of experiment: Tested for effect on guinea pigs sensitized with (R)-5-Methyl-3-methylene -dihydro -furan-2-one,number of animals showing no reaction. The essentials: as §2
Assay [25] is filed under the species Cavia porcellus. As to the kind of experiment: Tested for effect on guinea pigs sensitized with (+/-)-5-Methyl-3-methylene-dihydro-furan-2-one, av is calculated by adding the test intensity and divided by the number of animals. Put shortly: as §1
The species named for assay [26] is Cavia porcellus. As to the kind of experiment: Tested for effect on guinea pigs sensitized with (S)5-Methyl-3-methylene-dihydro- furan-2-onenumber of animals showing erythema covering the whole test area. The essentials:
as §4

The species entered for assay [27] is Cavia porcellus. As to the kind of experiment: Tested for effect on guinea pigs sensitized with (S)5-Methyl-3-methylene-dihydro- furan-2-one number of animals showing erythema and swelling of the test area. The essentials: as §4
For assay [28], the species on record is Cavia porcellus. As to the kind of experiment: Tested for effect on guinea pigs sensitized with (+/-)-5-Methyl-3-methylene-dihydro-furan-2-one number of animals showing erythema and swelling of the test area. The essentials: as §1
Assay [29] is filed under the species Cavia porcellus. As to the kind of experiment: Tested for effect on guinea pigs sensitized with (R)-5-Methyl-3-methylene -dihydro -furan-2-one, Number of sensitive animals out of 8 tested. Put shortly: as §2
The species named for assay [30] is Cavia porcellus. As to the kind of experiment: Tested for effect on guinea pigs sensitized with (+/-)-5-Methyl-3-methylene-dihydro-furan-2-one,number of animals showing erythema covering the part of the test area. Put shortly: as §1
Assay [31] is filed under the species Cavia porcellus. As to the kind of experiment: Tested for effect on guinea pigs sensitized with (R)-5-Methyl-3-methylene -dihydro -furan-2-one,number of animals showing erythema covering the whole test area. Put shortly:
as §2

The species named for assay [32] is Cavia porcellus. As to the kind of experiment: Tested for effect on guinea pigs sensitized with (S)5-Methyl-3-methylene-dihydro- furan-2-one; Number of sensitive animals out of 8 tested. Put shortly:
as §4

The species named for assay [33] is Cavia porcellus. As to the kind of experiment: Tested for effect on guinea pigs sensitized with (R)-5-Methyl-3-methylene -dihydro -furan-2-one,av is calculated by adding the test intensity and divided by the number of animals. Put shortly:
as §2

The species named for assay [34] is Cavia porcellus. As to the kind of experiment: Tested for effect on guinea pigs sensitized with (S)5-Methyl-3-methylene-dihydro- furan-2-one number of animals showing erythema covering the part of the test area. The essentials: as §4
For assay [35], the species on record is Cavia porcellus. As to the kind of experiment: Tested for effect on guinea pigs sensitized with (+/-)-5-Methyl-3-methylene-dihydro-furan-2-one,number of animals showing erythema covering the whole test area. The essentials: as §1
Assay [36] is filed under the species Cavia porcellus. As to the kind of experiment: Tested for effect on guinea pigs sensitized with (R)-5-Methyl-3-methylene -dihydro -furan-2-one, number of animals showing erythema and swelling of the test area. The essentials: as §2

As for `C=C1C[C@H](C)OC1=O`, the Skin tests intensity is reported as 0 in the assay filed under Cavia porcellus [1]; 3 in the assay filed under Cavia porcellus [4]; 0 in the assay listed under Cavia porcellus [6]; 7 in the assay listed under Cavia porcellus [7]; 2 in the assay filed under Cavia porcellus [8]; 3 in the assay filed under Cavia porcellus [10]. Moreover, the Skin tests intensity in the assay filed under Cavia porcellus [12] is on record as 0; in the assay listed under Cavia porcellus [13], 2; in the assay listed under Cavia porcellus [15] it was 0; in the assay listed under Cavia porcellus [16] it was 6; in the assay listed under Cavia porcellus [17] it was 0; in the assay listed under Cavia porcellus [18] it was 1. Besides, the figures for the av in the assay listed under Cavia porcellus [2], in the assay listed under Cavia porcellus [9] and in the assay listed under Cavia porcellus [14] were 0.4, 0.9 and 1.8, respectively. The entries for the “No. of sensitive animals” value in the assay filed under Cavia porcellus [3], in the assay listed under Cavia porcellus [5] and in the assay listed under Cavia porcellus [11] were 8, 5 and 8, respectively.

Take `C=C1C[C@@H](C)OC1=O`: the Skin tests intensity in the assay filed under Cavia porcellus [19] turned out to be 0; in the assay listed under Cavia porcellus [22], 1; in the assay listed under Cavia porcellus [23], 0; in the assay listed under Cavia porcellus [24], 0; in the assay filed under Cavia porcellus [26], 5; in the assay listed under Cavia porcellus [27], 0. Also, the Skin tests intensity is reported as 6 in the assay listed under Cavia porcellus [28]; 1 in the assay filed under Cavia porcellus [30]; 4 in the assay listed under Cavia porcellus [31]; 3 in the assay filed under Cavia porcellus [34]; 1 in the assay filed under Cavia porcellus [35]; 3 in the assay listed under Cavia porcellus [36]. The “No. of sensitive animals” value in the assay listed under Cavia porcellus [20], in the assay filed under Cavia porcellus [29] and in the assay listed under Cavia porcellus [32] was 8 each time. Moreover, the results for the av in the assay filed under Cavia porcellus [21], in the assay listed under Cavia porcellus [25] and in the assay listed under Cavia porcellus [33] were 0.8, 1.7 and 1.3, respectively.
